Test results: ChEMBL document CHEMBL3739268, “Structure activity relationships of 4-hydroxy-2-pyridones: A novel class of antituberculosis agents” (Eur J Med Chem, 2015)
≈ marks a conversion by molar mass, not a printed value.

Legend:
[1] = test system: Mycobacterium tuberculosis; test: Antituberculosis activity against Mycobacterium tuberculosis H37Rv ATCC 27294 after 5 days; format: functional; details: H37Rv ATCC 27294, 120 h
[2] = Solubility of the compound at pH 6.8 after 24 hrs by shake flask method; format: physicochemical; details: buffer
Outline: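 High-throughput equilibrium shake-flask method. DMSO stock evaporated in filter vials, aqueous buffer added, shaken 24 h on an orbital shaker, then filtered with 30 min further shaking. Filtrate analysed by HPLC.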

[3] = Cytotoxicity against human HepG2 cells; format: cell-based
Cytochrome P450 2D6 = Cytochrome P450 2D6 (Homo sapiens, UniProt P10635); test: Inhibition of CYP2D6 (unknown origin); format: ADME
[4] = Intrinsic clearance in human liver microsomes; format: ADME; details: read-out: CLH
Outline: (§1)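 Compound depletion in human, mouse or rat liver microsomes, quantified by LC/MS/MS. In vitro half-life and hepatic extraction ratio measured, and metabolic clearance predicted from these.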

Cytochrome P450 3A4 = Cytochrome P450 3A4 (Homo sapiens, UniProt P08684); test: Inhibition of CYP3A4 (unknown origin); format: ADME
[5] = Intrinsic clearance in mouse liver microsomes; format: ADME; details: read-out: CLH; outline: as §1
[6] = Tmax in mouse at 50 mg/kg, po; format: ADME, organism-based; details: in vivo
Mus musculus [7] = test: AUC in mouse at 50 mg/kg, po; format: ADME, organism-based; details: in vivo
[8] = Cmax in mouse at 50 mg/kg, po; format: ADME, organism-based; design: dose 50 mg/kg, route oral; details: in vivo
Cytochrome P450 2C9 = Cytochrome P450 2C9 (Homo sapiens, UniProt P11712); test: Inhibition of CYP2C9 (unknown origin); format: ADME
[9] = Terminal half life in mouse at 5 mg/kg, iv; format: ADME, organism-based; details: in vivo, read-out: beta t1/2 (converted)
Outline: (§2)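 Mice dosed i.v. at 5 mg/kg (1 mg/mL in 20% 1,2-propanediol, 10% solutol HS15, pH 7.0 buffer). Plasma sampled at 0.02, 0.25, 0.75, 1.5, 3, 8 and 24 h, three mice per time point. Analysed by LC/MS/MS with warfarin as internal standard. Noncompartmental analysis of mean concentration–time profiles.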

[10] = Volume of distribution at steady state in mouse at 5 mg/kg, iv; format: ADME, organism-based; details: in vivo, read-out: Vdss; outline: as §2
[11] = Intrinsic clearance in rat liver microsomes; format: ADME; details: read-out: CLH; outline: as §1
[12] = Inhibition of Mycobacterium tuberculosis InhA
Mus musculus [13] = test: Oral bioavailability in mouse at 50 mg/kg; format: ADME, organism-based; details: in vivo
[14] = test system: Mycobacterium tuberculosis; test: Antituberculosis activity against Mycobacterium tuberculosis H37Rv infected in mouse assessed as log reduction of CFU in lung at 150 mg/kg qd for 7 days in a week for 3 weeks; format: functional
Outline: (§3)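 Acute model: mice infected intranasally day 0 with 10³ H37Rv bacilli; oral dosing began one week post-infection, daily 7 days/week (3 or 4 weeks). Oral vehicle was 0.5% Tween 80/0.5% methyl cellulose for the 3-week study and MEPC (Capmul MCM/Cremophor-RH40/ethanol/pH 6.8 phosphate buffer) for the 4-week study. Lungs homogenized, serial-dilution plated on 7H11 agar for CFU; ethambutol positive control.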

[15] = Cmax in mouse at 25 mg/kg, po; format: ADME, organism-based; design: dose 25 mg/kg, route oral; details: in vivo
Outline: (§4)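 Plasma sampled at 0.08–24 h, three mice per time point. Plasma extracted with acetonitrile/methanol/acetic acid and quantified by LC/MS/MS (LLOQ 1–3 ng/mL).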

[16] = Tmax in mouse at 25 mg/kg, po; format: ADME, organism-based; details: in vivo; outline: as §4
[17] = test system: Mycobacterium tuberculosis; test: Antituberculosis activity against Mycobacterium tuberculosis H37Rv infected in mouse assessed as log reduction of CFU in lung at 30 mg/kg qd for 7 days in a week for 4 weeks; format: functional; outline: as §3
[18] = test system: Mycobacterium tuberculosis; test: Antituberculosis activity against Mycobacterium tuberculosis H37Rv infected in mouse assessed as log reduction of CFU in spleen at 100 mg/kg qd for 7 days in a week for 4 weeks; format: functional
Outline: (§5)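 Mice infected intranasally with 10³ H37Rv bacilli on day 0; from one week post-infection dosed orally daily, 7 days/week for 4 weeks, in MEPC vehicle (Capmul MCM, Cremophor-RH40, ethanol, 50 mM phosphate pH 6.8). Bacterial load in spleen estimated as log CFU by serial-dilution plating on 7H11 agar; ethambutol positive control.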

[19] = test system: Mycobacterium tuberculosis; test: Antituberculosis activity against Mycobacterium tuberculosis H37Rv infected in mouse assessed as log reduction of CFU in spleen at 30 mg/kg qd for 7 days in a week for 4 weeks; format: functional; outline: as §5
[20] = Oral bioavailability in mouse at 25 mg/kg; format: ADME, organism-based; details: in vivo
[21] = AUC in mouse at 25 mg/kg, po; format: ADME, organism-based; details: in vivo; outline: as §4
[22] = test system: Mycobacterium tuberculosis; test: Antituberculosis activity against Mycobacterium tuberculosis H37Rv infected in mouse assessed as log reduction of CFU in lung at 100 mg/kg qd for 7 days in a week for 4 weeks; format: functional; outline: as §3
[23] = Plasma clearance in mouse at 5 mg/kg, iv; format: ADME, organism-based; outline: as §2

Sequence of Cytochrome P450 2C9 (P11712 whole entry): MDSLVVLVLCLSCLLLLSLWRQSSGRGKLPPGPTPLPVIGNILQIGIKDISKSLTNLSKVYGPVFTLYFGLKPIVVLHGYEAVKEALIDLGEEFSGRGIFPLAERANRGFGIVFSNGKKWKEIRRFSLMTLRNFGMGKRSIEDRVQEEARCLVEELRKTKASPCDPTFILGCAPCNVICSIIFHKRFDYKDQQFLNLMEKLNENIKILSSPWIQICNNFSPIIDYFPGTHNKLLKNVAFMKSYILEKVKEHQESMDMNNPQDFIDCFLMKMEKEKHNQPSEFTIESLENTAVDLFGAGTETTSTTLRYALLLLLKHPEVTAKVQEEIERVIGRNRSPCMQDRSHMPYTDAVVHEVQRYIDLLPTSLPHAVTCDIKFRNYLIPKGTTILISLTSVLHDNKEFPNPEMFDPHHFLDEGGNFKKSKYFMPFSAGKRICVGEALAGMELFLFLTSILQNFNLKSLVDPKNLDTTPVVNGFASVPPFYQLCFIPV
Sequence of Cytochrome P450 3A4 (P08684 whole entry): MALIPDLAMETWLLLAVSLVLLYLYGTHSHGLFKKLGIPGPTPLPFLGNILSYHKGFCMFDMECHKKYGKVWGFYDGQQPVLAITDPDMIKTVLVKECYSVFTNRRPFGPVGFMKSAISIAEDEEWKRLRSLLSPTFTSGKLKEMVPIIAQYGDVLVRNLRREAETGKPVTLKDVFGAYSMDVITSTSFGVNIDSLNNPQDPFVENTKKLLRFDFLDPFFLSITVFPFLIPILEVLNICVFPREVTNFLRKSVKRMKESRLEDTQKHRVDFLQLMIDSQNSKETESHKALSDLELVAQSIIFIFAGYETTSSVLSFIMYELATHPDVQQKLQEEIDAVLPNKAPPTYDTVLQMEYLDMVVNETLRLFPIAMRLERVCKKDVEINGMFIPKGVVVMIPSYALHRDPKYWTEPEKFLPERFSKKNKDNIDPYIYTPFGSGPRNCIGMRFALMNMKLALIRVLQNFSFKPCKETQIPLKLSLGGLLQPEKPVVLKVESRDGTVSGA
Sequence of Cytochrome P450 2D6 (P10635 whole entry): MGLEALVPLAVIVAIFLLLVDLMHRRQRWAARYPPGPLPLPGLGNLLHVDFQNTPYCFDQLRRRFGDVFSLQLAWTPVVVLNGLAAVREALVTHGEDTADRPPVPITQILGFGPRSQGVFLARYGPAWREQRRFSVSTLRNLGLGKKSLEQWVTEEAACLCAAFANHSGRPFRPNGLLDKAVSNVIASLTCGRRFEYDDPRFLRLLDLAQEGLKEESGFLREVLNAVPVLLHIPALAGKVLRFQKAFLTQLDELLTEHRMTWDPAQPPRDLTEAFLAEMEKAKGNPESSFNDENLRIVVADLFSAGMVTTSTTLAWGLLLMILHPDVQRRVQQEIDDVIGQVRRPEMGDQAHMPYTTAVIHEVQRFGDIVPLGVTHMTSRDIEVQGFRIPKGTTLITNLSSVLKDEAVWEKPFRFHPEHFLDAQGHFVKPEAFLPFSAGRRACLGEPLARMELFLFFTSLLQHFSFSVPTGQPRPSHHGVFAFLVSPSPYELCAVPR

Row | SMILES | MIC50 [1] [µM] | solubility thermodynamic at 24 h [2] [µM] | further results
1 | Oc1nc2ccccc2c(O)c1-c1ccccc1 | 13.2 (≈ 3.13 µg/mL) |  | 
2 | CC(C)Cc1cc(O)c(-c2ccccc2)c(=O)[nH]1 | 1.54 (≈ 0.375 µg/mL) | 550 (≈ 134 µg/mL) | CC50 [3]: > 20 µM; IC50 (Cytochrome P450 2D6): > 20 µM; microsomal CLint [4]: 20 µL/min/mg; IC50 (Cytochrome P450 3A4): > 20 µM; microsomal CLint [5]: 22 µL/min/mg; Tmax [6]: 0.5 h; AUC (Mus musculus [7]): 27.18 µM·h; Cmax [8]: 13.2 µM; IC50 (Cytochrome P450 2C9): > 20 µM; half-life [9]: 1.21 h; Vd [10]: 0.46 L/kg; microsomal CLint [11]: 3.4 µL/min/mg; IC50 [12]: 9.6 µM; F (Mus musculus [13]): 55%; Activity [14]: 0.95 log10CFU
3 | CC1(C)CCC(Cc2cc(O)c(-c3ccccc3)c(=O)[nH]2)CC1 | 0.05 (≈ 0.0156 µg/mL) | 25 (≈ 7.79 µg/mL) | Cmax [15]: 13.7 µM; CC50 [3]: > 20 µM; microsomal CLint [4]: 59 µL/min/mg; Tmax [16]: 6 h; Activity [17]: 1 log10CFU; microsomal CLint [5]: 45 µL/min/mg; Activity [18]: 2.8 log10CFU; half-life [9]: 1.13 h; Activity [19]: 2.5 log10CFU; bioavailability [20]: 66%; AUC [21]: 65.8 µM·h; Vd [10]: 0.54 L/kg; Activity [22]: 1.92 log10CFU; IC50 [12]: 0.57 µM; clearance [23]: 13.6 mL/min/kg
4 | CC(C)Cc1nc(O)c(-c2ccccc2)c(=O)[nH]1 | > 20 |  | 
5 | COc1nc(CC(C)C)cc(O)c1-c1ccccc1 | > 20 |  | 
6 | CC(C)Cc1cc(O)c(-c2ccccc2)c(=O)n1C | 8.1 (≈ 2.08 µg/mL) |  | 
7 | O=c1[nH]c(CC2CCC2)cc(O)c1-c1ccccc1 | 1.19 (≈ 0.304 µg/mL) | 280 (≈ 71.5 µg/mL) | 
8 | CC(C)Cc1cc(NCc2ccccc2)c(-c2ccccc2)c(=O)[nH]1 | > 20 |  | 
9 | COc1ccc(-c2c(O)cc(CC(C)C)[nH]c2=O)cc1 | > 20 |  | 
10 | CC(C)CCc1cc(O)c(-c2ccccc2)c(=O)[nH]1 | 1.51 (≈ 0.389 µg/mL) | 128 (≈ 32.9 µg/mL) | 
11 | O=c1[nH]c(Cc2ccncc2)cc(O)c1-c1ccccc1 | 6.8 (≈ 1.89 µg/mL) | > 1000 | 
12 | CC(C)Cc1cc(O)c(-c2ccccc2)c(=O)n1Cc1ccccc1 | > 20 |  | 
13 | CC(C)Cc1cc(O)c(-c2ccc(Cl)cc2)c(=O)[nH]1 | > 20 |  | 
14 | CC(C)Cc1cc(O)c(-c2cccc(Cl)c2)c(=O)[nH]1 | 2.67 (≈ 0.742 µg/mL) |  | 
15 | CC(C)Cc1cc(O)c(-c2ccccc2Cl)c(=O)[nH]1 | 3.32 (≈ 0.922 µg/mL) |  | 
16 | CC(C)Cc1ccc(-c2ccccc2)c(=O)[nH]1 | > 20 |  | 
17 | CC(C)Cc1cc(N)c(-c2ccccc2)c(=O)[nH]1 | > 20 |  | 
18 | O=c1[nH]c(CC2CC2)cc(O)c1-c1ccccc1 | 4.53 (≈ 1.09 µg/mL) | 891 (≈ 215 µg/mL) | 
19 | CC(C)Cc1cc(O)c(-c2ccc(F)cc2)c(=O)[nH]1 | 6.75 (≈ 1.76 µg/mL) |  | 
20 | Cc1cc(O)c(-c2ccccc2)c(=O)[nH]1 | > 20 | > 1000 | 
21 | CC(C)Cc1cc(NS(C)(=O)=O)c(-c2ccccc2)c(=O)[nH]1 | > 20 |  | 

Row | SMILES | MIC50 [1] [µM] | solubility thermodynamic at 24 h [2] [µM] | further results
22 | CC(C)Cc1cc(O)c(-c2ccccn2)c(=O)[nH]1 | > 20 |  | 
23 | CC(C)Cc1cc(O)c(-c2ccccc2)c(=O)n1C(C)C | > 20 |  | 
24 | O=c1[nH]c(CC2CCOCC2)cc(O)c1-c1ccccc1 | 10.1 (≈ 2.88 µg/mL) | > 1000 | 
25 | CC(C)Cc1cc(O)c(-c2cccnc2)c(=O)[nH]1 | > 20 |  | 
26 | O=c1[nH]c(CC2CCCC2)cc(O)c1-c1ccccc1 | 0.92 (≈ 0.248 µg/mL) | 144 (≈ 38.8 µg/mL) | 
27 | CC(C)Cc1cc(O)c(-c2ccncc2)c(=O)[nH]1 | > 20 |  | 
28 | CN(C)Cc1cc(O)c(-c2ccccc2)c(=O)[nH]1 | > 20 | 671 (≈ 164 µg/mL) | 
29 | O=c1[nH]c(Cc2ccccc2)cc(O)c1-c1ccccc1 | 1.4 (≈ 0.388 µg/mL) | 40 (≈ 11.1 µg/mL) | 
30 | O=c1[nH]c(CC2CCC(F)(F)CC2)cc(O)c1-c1ccccc1 | 1.32 (≈ 0.422 µg/mL) | 104 (≈ 33.2 µg/mL) | 
31 | CC(C)Cc1cc(O)c(-c2ccccc2F)c(=O)[nH]1 | 6.31 (≈ 1.65 µg/mL) |  | 
32 | CC(C)Cc1cc(O)c(Cc2ccccc2)c(=O)[nH]1 | > 20 |  | 
33 | COc1ccccc1-c1c(O)cc(CC(C)C)[nH]c1=O | > 20 |  | 
34 | COc1cccc(-c2c(O)cc(CC(C)C)[nH]c2=O)c1 | > 20 |  | 
35 | CC(C)Cc1cc(O)c(C2CCCCC2)c(=O)[nH]1 | > 20 |  | 
36 | COc1cc(CC(C)C)[nH]c(=O)c1-c1ccccc1 | > 20 |  | 
37 | CC(C)Cc1cc(O)c(-c2cccc(F)c2)c(=O)[nH]1 | 2.69 (≈ 0.703 µg/mL) |  | 
38 | CC(C)Cc1cc(O)c(-c2ccccc2)c(=O)o1 | 13.8 (≈ 3.37 µg/mL) |  | 
39 | O=c1[nH]c(CC2CCCCC2)cc(O)c1-c1ccccc1 | 0.16 (≈ 0.0453 µg/mL) | 24 (≈ 6.8 µg/mL) | 
40 | COc1nc2ccc(Br)cc2cc1[C@@H](c1ccccc1)[C@@](O)(CCN(C)C)c1cccc2ccccc12 [BEDAQUILINE] | 0.05 (≈ 0.0278 µg/mL) |  | 
41 | NNC(=O)c1ccncc1 [ISONIAZID] | 0.33 (≈ 0.0453 µg/mL) |  | 
42 | O=[N+]([O-])c1cn2c(n1)OC[C@@H](OCc1ccc(OC(F)(F)F)cc1)C2 [PRETOMANID] | 0.4 (≈ 0.144 µg/mL) |  | 
